# In ChEMBL document CHEMBL1770122, “Synthesis, antibacterial and antimycobacterial activities of some new 4-aryl/heteroaryl-2,6-dimethyl-3,5-bis-N-(aryl)-carbamoyl-1,4-dihydropyridines” (2011):
# Activity calls are given as the source filed them. The rule behind the calls is not given here.
# How the values were obtained:
# [1] = system: Mycobacterium tuberculosis; test: Antimycobacterial activity against multidrug-susceptible Mycobacterium tuberculosis H37Rv ATCC 27294 after 4 weeks; assay type: functional; details: H37Rv ATCC 27294, 672 h
# Summary of the method: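 Lowenstein-Jensen proportion method. Drug at 6.25, 12.5, 25, 50 and 100 µg mL-1 in LJ medium slants, set overnight. Inoculated with 4 mg mL-1 suspension by 3 mm loop, 37 °C, 4 weeks. MIC is the lowest concentration fully inhibiting growth, by CFU versus medium, inoculated and DMSO controls. Three independent determinations.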
# Bacillus subtilis [2] = test: Antimicrobial activity against Bacillus subtilis NCIM 2063/ATCC 6633 at 50 ug/mL after 24 hrs by disc diffusion method; assay type: functional; details: NCIM 2063/ATCC 6633, 24 h, read-out: DIZ
# Summary of the method: (§1)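 NCIM cultures were used. Test solutions in DMSO, diluted from a 1 mg mL-1 stock to 12.5, 25 or 50 µg mL-1, were loaded onto sterile 5 mm filter-paper discs and dried. Nutrient agar was spread with 100 µL of 24 h bacterial suspension (10^8 cells mL-1). Incubation was 37 ± 1 °C for 24 h, and inhibition-zone diameter was read. DMSO served as control, with tetracyclin and streptomycin (50 µg mL-1) discs as standards. Triplicate, averaged.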
# Bacillus subtilis [3] = test: Antimicrobial activity against Bacillus subtilis NCIM 2063/ATCC 6633 at 1000 ug/mL after 24 hrs by disc diffusion method; assay type: functional, organism-based
# Staphylococcus aureus [4] = test: Antimicrobial activity against Staphylococcus aureus NCIM 2079/ATCC 6538P at 50 ug/mL after 24 hrs by disc diffusion method; assay type: functional; details: read-out: DIZ; summary of the method: as §1
# Staphylococcus aureus [5] = test: Antimicrobial activity against Staphylococcus aureus NCIM 2079/ATCC 6538P at 1000 ug/mL after 24 hrs by disc diffusion method; assay type: functional, organism-based
# Staphylococcus aureus [6] = test: Antimicrobial activity against methicillin-resistant Staphylococcus aureus at 50 ug/mL after 24 hrs by disc diffusion method; assay type: functional, organism-based
# Staphylococcus aureus [7] = test: Antimicrobial activity against methicillin-resistant Staphylococcus aureus at 1000 ug/mL after 24 hrs by disc diffusion method; assay type: functional; details: for zone of inhibition at 1000 µg/mL: read-out: DIZ
# Summary of the method: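 Disc diffusion on nutrient agar. Compound at 1 mg mL-1 (1000 µg mL-1) in DMSO was loaded onto 5 mm sterile filter-paper discs and dried. Plates were spread with 100 µL of a 24 h culture at 10^8 cells mL-1. Incubated at 37 ± 1 °C for 24 h; inhibition zone diameters recorded. DMSO control disc. Triplicate, averaged.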
# Escherichia coli [8] = test: Antimicrobial activity against Escherichia coli NCIM 2068/ATCC 11105 at 50 ug/mL after 24 hrs by disc diffusion method; assay type: functional; details: NCIM 2068/ATCC 11105, 24 h, read-out: DIZ; summary of the method: as §1
# Escherichia coli [9] = test: Antimicrobial activity against Escherichia coli NCIM 2068/ATCC 11105 at 1000 ug/mL after 24 hrs by disc diffusion method; assay type: functional, organism-based
# Proteus vulgaris [10] = test: Antimicrobial activity against Proteus vulgaris NCIM 2027/ATCC 13315 at 50 ug/mL after 24 hrs by disc diffusion method; assay type: functional; details: NCIM 2027/ATCC 13315, 24 h, read-out: DIZ; summary of the method: as §1
# Proteus vulgaris [11] = test: Antimicrobial activity against Proteus vulgaris NCIM 2027/ATCC 13315 at 1000 ug/mL after 24 hrs by disc diffusion method; assay type: functional, organism-based
# Bacillus subtilis [12] = test: Antimicrobial activity against Bacillus subtilis NCIM 2063/ATCC 6633 at 12.5 ug/mL after 24 hrs by disc diffusion method; assay type: functional; details: for zone of inhibition at 12.5 µg/mL: NCIM 2063/ATCC 6633, 24 h, read-out: DIZ; summary of the method: as §1
# Bacillus subtilis [13] = test: Antimicrobial activity against Bacillus subtilis NCIM 2063/ATCC 6633 at 25 ug/mL after 24 hrs by disc diffusion method; assay type: functional; details: NCIM 2063/ATCC 6633, 24 h, read-out: DIZ; summary of the method: as §1
# Staphylococcus aureus [14] = test: Antimicrobial activity against Staphylococcus aureus NCIM 2079/ATCC 6538P at 12.5 ug/mL after 24 hrs by disc diffusion method; assay type: functional; details: for zone of inhibition at 12.5 µg/mL: read-out: DIZ; summary of the method: as §1
# Staphylococcus aureus [15] = test: Antimicrobial activity against Staphylococcus aureus NCIM 2079/ATCC 6538P at 25 ug/mL after 24 hrs by disc diffusion method; assay type: functional; details: read-out: DIZ; summary of the method: as §1
# Staphylococcus aureus [16] = test: Antimicrobial activity against methicillin-resistant Staphylococcus aureus at 12.5 ug/mL after 24 hrs by disc diffusion method; assay type: functional, organism-based
# Staphylococcus aureus [17] = test: Antimicrobial activity against methicillin-resistant Staphylococcus aureus at 25 ug/mL after 24 hrs by disc diffusion method; assay type: functional, organism-based
# Escherichia coli [18] = test: Antimicrobial activity against Escherichia coli NCIM 2068/ATCC 11105 at 12.5 ug/mL after 24 hrs by disc diffusion method; assay type: functional; details: NCIM 2068/ATCC 11105, 24 h, read-out: DIZ; summary of the method: as §1
# Escherichia coli [19] = test: Antimicrobial activity against Escherichia coli NCIM 2068/ATCC 11105 at 25 ug/mL after 24 hrs by disc diffusion method; assay type: functional; details: NCIM 2068/ATCC 11105, 24 h, read-out: DIZ; summary of the method: as §1
# Proteus vulgaris [20] = test: Antimicrobial activity against Proteus vulgaris NCIM 2027/ATCC 13315 at 12.5 ug/mL after 24 hrs by disc diffusion method; assay type: functional; details: NCIM 2027/ATCC 13315, 24 h, read-out: DIZ; summary of the method: as §1
# Proteus vulgaris [21] = test: Antimicrobial activity against Proteus vulgaris NCIM 2027/ATCC 13315 at 25 ug/mL after 24 hrs by disc diffusion method; assay type: functional; details: NCIM 2027/ATCC 13315, 24 h, read-out: DIZ; summary of the method: as §1
Compound,MIC [1] [µg/mL],zone of inhibition at 50 µg/mL (Bacillus subtilis [2]) [mm],diameter of the inhibition zone (DIZ) (Bacillus subtilis [3]),zone of inhibition at 50 µg/mL (Staphylococcus aureus [4]) [mm],diameter of the inhibition zone (DIZ) (Staphylococcus aureus [5]),diameter of the inhibition zone (DIZ) (Staphylococcus aureus [6]),zone of inhibition at 1000 µg/mL (Staphylococcus aureus [7]) [mm],zone of inhibition at 50 µg/mL (Escherichia coli [8]) [mm],diameter of the inhibition zone (DIZ) (Escherichia coli [9]),zone of inhibition at 50 µg/mL (Proteus vulgaris [10]) [mm],diameter of the inhibition zone (DIZ) (Proteus vulgaris [11]),zone of inhibition at 12.5 µg/mL (Bacillus subtilis [12]) [mm],zone of inhibition at 25 µg/mL (Bacillus subtilis [13]) [mm],zone of inhibition at 25 µg/mL (Staphylococcus aureus [15]) [mm],diameter of the inhibition zone (DIZ) (Staphylococcus aureus [16]),diameter of the inhibition zone (DIZ) (Staphylococcus aureus [17]),zone of inhibition at 12.5 µg/mL (Escherichia coli [18]) [mm],zone of inhibition at 25 µg/mL (Escherichia coli [19]) [mm],zone of inhibition at 12.5 µg/mL (Proteus vulgaris [20]) [mm],zone of inhibition at 25 µg/mL (Proteus vulgaris [21]) [mm],other results
NC(=O)c1cnccn1 [PYRAZINAMIDE],32,,,,,,,,,,,,,,,,,,,,
CN(C)[C@@H]1C(O)=C(C(N)=O)C(=O)[C@@]2(O)C(O)=C3C(=O)c4c(O)cccc4[C@@](C)(O)[C@H]3C[C@@H]12 [TETRACYCLINE],,20,inactive,22,inactive,inactive,15,25,inactive,21,inactive,,,,,,,,,,
CC1=C(C(=O)Nc2ccc(C)cc2)C(c2ccccn2)C(C(=O)Nc2ccc(C)cc2)=C(C)N1,> 25,12,inactive,12,inactive,inactive,,14,inactive,16,inactive,9,10,10,inactive,inactive,8,10,9,12,zone of inhibition at 12.5 µg/mL (Staphylococcus aureus [14]): 8 mm; diameter of the inhibition zone (DIZ) (Staphylococcus aureus [7]): inactive
CN[C@@H]1[C@H](O[C@H]2[C@H](O[C@H]3[C@H](O)[C@@H](O)[C@H](N=C(N)N)[C@@H](O)[C@@H]3N=C(N)N)O[C@@H](C)[C@]2(O)C=O)O[C@@H](CO)[C@H](O)[C@H]1O [STREPTOMYCIN],,22,inactive,21,inactive,inactive,18,23,inactive,26,inactive,,,,,,,,,,
CC1=C(C(=O)Nc2ccc(C)cc2)C(c2ccc[nH]2)C(C(=O)Nc2ccc(C)cc2)=C(C)N1,12.5,13,inactive,12,inactive,inactive,10,22,inactive,18,inactive,7,11,11,inactive,inactive,14,19,10,14,zone of inhibition at 12.5 µg/mL (Staphylococcus aureus [14]): 9 mm
CC1=C(C(=O)Nc2ccccc2)C(c2ccco2)C(C(=O)Nc2ccccc2)=C(C)N1,> 25,16,inactive,14,inactive,inactive,10,18,inactive,17,inactive,10,14,12,inactive,inactive,12,15,8,13,zone of inhibition at 12.5 µg/mL (Staphylococcus aureus [14]): 8 mm
CC1=C(C(=O)Nc2ccccc2C)C(c2ccccn2)C(C(=O)Nc2ccccc2C)=C(C)N1,25,10,inactive,15,inactive,inactive,8,19,inactive,16,inactive,,8,12,inactive,inactive,14,17,10,12,diameter of the inhibition zone (DIZ) (Bacillus subtilis [12]): inactive; diameter of the inhibition zone (DIZ) (Staphylococcus aureus [14]): inactive
CCc1ccc(C2C(C(=O)Nc3ccccc3)=C(C)NC(C)=C2C(=O)Nc2ccccc2)cc1,> 25,21,inactive,16,inactive,inactive,,15,inactive,16,inactive,11,13,11,inactive,inactive,10,13,9,14,zone of inhibition at 12.5 µg/mL (Staphylococcus aureus [14]): 8 mm; diameter of the inhibition zone (DIZ) (Staphylococcus aureus [7]): inactive
